Source: PubChem (Sanford-Burnham Center for Chemical Genomics)
The list is not random: actives were taken first. Their share in the collection is about 1.5%.
EBI2 block: blocks human EBI2 receptor beta-arrestin signaling; P32249; EBI2 beta-arrestin recruitment, luminescence, 7a,25-OHC stimulated; inhibition, % at 5 µM; 360,000 compounds, 0.81% hits; AID 651636; in the data active = inhibition above about 38%;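 note: enzyme fragment complementation signal reports receptor beta-arrestin coupling in cells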
Target sequence (P32249 whole entry, looked up, the tested form may be a part): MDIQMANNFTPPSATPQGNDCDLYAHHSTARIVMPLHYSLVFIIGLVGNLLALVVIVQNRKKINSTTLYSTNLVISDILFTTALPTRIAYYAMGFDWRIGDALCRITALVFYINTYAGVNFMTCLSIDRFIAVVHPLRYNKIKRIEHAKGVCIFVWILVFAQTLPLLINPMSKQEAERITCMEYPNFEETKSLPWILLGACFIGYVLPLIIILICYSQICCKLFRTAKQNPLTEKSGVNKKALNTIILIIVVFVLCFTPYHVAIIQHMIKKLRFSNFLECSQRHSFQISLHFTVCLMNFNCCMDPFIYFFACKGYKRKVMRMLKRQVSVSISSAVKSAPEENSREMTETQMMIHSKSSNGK
CCR6 antagonist: blocks CCL20-driven beta-arrestin recruitment at human CCR6; inhibition, % at 20 µM; AID 493098; 340,000 compounds, 0.49% hits; CHO-K1 CCR6 PathHunter beta-arrestin, luminescence, CCL20-stimulated;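 active = compounds whose inhibition of the agonist-driven luminescence signal at 20 µM reaches about 50%, limit read from the data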;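 note: cells stimulated with CCL20 at 14 nM final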
APJ ag: APJ receptor agonism | AID 2520 | activation, % at 20 µM | CHO-K1 APJ PathHunter beta-arrestin, luminescence; 0% DMSO wells, 100% apelin | 330,000 compounds, 0.11% hits | P35414;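 active = activation more than six SD over the plate average, tested at 20 µM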
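Assay system: CHO-K1 APJ beta-arrestin complementation cell line / Compound: single test compound dose, 20 µM final, 1% DMSO / Times: overnight seeding, 90 min compound at 25 °C, 1 h detection / Technique: beta-gal luminescence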
CXCR6 inh: inhibitors of human CXCR6 receptor; O00574; CHO-K1 PathHunter CXCR6 beta-arrestin, luminescence; inhibition, % at 20 µM; 360,000 compounds, 0.36% hits; in the data active = inhibition above about 34%, passing the limit was not always enough;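 note: antagonist mode with CXCL16 agonist at 10 nM final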
APJ antag: antagonists of human APJ apelin receptor; inhibition, % at 20 µM; CHO-K1 APJ beta-arrestin complementation, luminescence; 330,000 compounds, 0.32% hits;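 active = inhibition above about 40% at 20 µM, limit read from the data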;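 note: cells challenged with 10 nM apelin-13 agonist together with compound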
Hits are given with their value; n = inactive; x = not tested or not shown.

SMILES | EBI2 block | CCR6 antagonist | APJ ag | CXCR6 inh | APJ antag
O=C(N/N=C/c1cc([N+](=O)[O-])ccc1O)C1CCCCC1 | 76 | n | n | n | n
CCOP(=O)(OCC)C(C#N)=C1SCN(c2ccc(Cl)cc2)CS1 | n | 82 | n | n | n
CCN1/C(=C/C(C)=C/c2sc3ccccc3[n+]2CC)Sc2ccccc21 | n | 62 | n | 57 | 56
C=CCNc1nc(NCc2cccc(OC)c2)c2sc(-c3ccccc3)cc2n1 | 57 | x | x | n | x
Cc1ccc(NC(=O)CCCSc2ccccc2)cc1S(=O)(=O)N1CCOCC1 | n | n | n | n | n
Cc1ncc(N=Nc2ccccc2Cl)c(-c2ccccc2)n1 | n | n | n | n | n
Oc1[nH]c2ccc(Br)cc2c1N=NC(=S)N1CCOCC1 | 42 | n | n | n | n
CN1C(=O)/C(=N\OC(=O)c2cccc3ccccc23)c2ccccc21 | n | n | n | n | n
NC(N)=N/N=C/c1cc([N+](=O)[O-])ccc1O | n | n | n | n | n
Cc1cc(C)c(C)c(S(=O)(=O)ON2C(=O)c3ccccc3C2=O)c1C | n | 76 | n | n | n
O=C(O)c1cc(Cl)n[nH]c1=O | n | x | x | n | x
CC(=O)n1cc([C@H]2C=C(C(=O)N3CCN(Cc4ccc5c(c4)OCO5)CC3)O[C@@H](OCc3ccc(CO)cc3)C2)c2ccccc21 | n | n | n | n | n
CC(C)(C)c1ccc(/C=C/C(=O)N2CCOCC2)cc1 | n | n | n | n | n
COc1cc(N=Nc2ccc3ccccc3c2)ccc1O | n | 50.6 | n | n | n
COc1ccc(-c2noc(CNC(=O)CCCN3C(=O)[C@H]4CC=CC[C@H]4C3=O)n2)cc1 | n | n | n | n | n
CC(C)c1ccc(O)c(NC(=S)NC(=O)c2ccc3c(c2)OCO3)c1 | n | x | n | 45 | n
O=S(=O)(c1cccc(C(F)(F)F)c1)N1CCN(CC(O)COCc2ccccc2)CC1 (stereo not drawn) | n | n | n | n | n
COc1cccc(NC(=O)c2ccc(OC(F)(F)F)cc2)c1 | 44 | n | n | n | n
O=C(C#Cc1ccccc1)c1ccc([N+](=O)[O-])cc1 | n | 55 | n | 71 | n
COc1ccc(Cn2c(C3CC3)nc3ccc(NC(=O)c4cccnc4)cc3c2=O)cc1 | 53.1 | n | n | n | n
COC(=O)c1ccc2c(=O)sc(N3CCC(C(N)=O)CC3)nc2c1 | n | n | n | n | n
C=CCSc1nc2ccccc2n1C(=O)/C=C/c1ccc(OC)c(OC)c1 | 46 | n | x | n | x
Cc1cc(C)cc(NC(=O)Nc2ccccc2N2CCCCC2)c1 | n | n | n | n | n
COc1ccc(C(=O)/C=C/C(=O)N(CC(=O)NC2CCCCC2)Cc2ccccc2OC)c(O)c1 | n | 84 | x | 64 | x
Cc1cccc(C)c1NC(=O)COc1cccc(/C=N/NC(=O)C(=O)NCc2ccccc2)c1 | n | n | n | n | n
SMILES | EBI2 block | CCR6 antagonist | APJ ag | CXCR6 inh | APJ antag
Cc1c(C)n(C)c2ccc(C(=O)N3CCN(c4ccccc4)CC3)cc12 | n | n | n | n | n
Cc1cc(N(CCO)CCO)ccc1N=Nc1cc(F)ccc1F | n | n | n | n | 61
COc1ccc(S(=O)(=O)N2CCCCC2)cc1NC(=O)C1CC1(Cl)Cl (stereo not drawn) | n | x | x | n | x
Cc1ccc(CNC(=O)c2ccc(Cn3cc(-c4ccc(C)cc4)nc3-c3ccncc3)cc2)cc1 | 71 | n | n | n | n
CC1CCC/C(=C\c2ccc(O)cc2)C1=O (stereo not drawn) | n | n | n | n | n
COc1cc([N+](=O)[O-])cc(/C=N/NC(=O)C(C)Nc2ccccc2C)c1O (stereo not drawn) | 69 | n | n | n | n
CC(=O)OC[C@]12CC[C@H]3[C@@](C)(CC[C@H]4C(C)(C)CCC[C@]34C)[C@@H]1C[C@H](C1=CC(=O)O[C@@H]1OC(C)=O)O2 | x | x | 11 | x | n
O=C1Nc2ccccc2C1=Nc1ccc(Cl)cc1 | n | 65 | x | n | x
O=C(/C=C/c1cccnc1)/C=C/c1cccnc1 | n | 59 | x | n | x
COc1cc(/C=C2/C(=O)ON=C2C)cc(Cl)c1O | n | 59 | n | n | n
O=C(Cn1c(C(=O)c2ccccc2)nc2ccccc21)c1ccc(Cl)cc1 | n | n | x | n | x
COc1ccc(-c2cc(=O)c3ccc(O)cc3o2)cc1OC | n | x | x | n | x
CC(=NNC(=O)c1ccncc1)c1cccc(Br)c1 | n | n | x | n | x
COc1cc2c(cc1OC)C(c1ccc(Cl)cc1)=NCC2 | n | n | n | n | n
O=C(NCCC1=CCCCC1)c1cc(COc2ccc(F)cc2Cl)on1 | n | n | n | n | n
Cn1c(=O)c(Nc2ccc(O)cc2)c2c3c(cccc31)C(=O)c1ccccc1-2 | n | 54 | n | n | n
CN(C)c1ccc(C=c2c3cc([N+](=O)[O-])ccc3n3c2cc(-c2ccccc2)[n+]3C)cc1 | n | 67.5 | x | 49.0 | x
CC1(C(=O)NS(=O)(=O)C2CC2)CCCN(C(=O)c2cccc(Cl)c2)C1 (stereo not drawn) | n | x | x | n | x
CSCCC(N=C1NS(=O)(=O)c2ccccc21)C(=O)NCCc1ccccc1 (stereo not drawn) | n | n | n | n | n
COc1ccccc1C(=O)NNC1=C(C(=O)C(F)(F)F)CCC1 | n | 59 | n | 44 | n
O=C(NCCCN1CCCCC1)c1ccc(CS(=O)c2ccc(F)cc2)o1 (stereo not drawn) | n | n | n | n | n
CCOC(=O)C[n+]1c(C)ccc2c1CCC2 | n | n | n | n | n
Cc1ccc(C(=O)COC(=O)CCC(=O)Nc2cc(Cl)ccc2Cl)cc1[N+](=O)[O-] | n | 62 | n | n | n
COc1cc(/C=C2/C(=O)N(c3ccc(Br)cc3)N=C2C)cc([N+](=O)[O-])c1O | x | x | n | x | 48
O=c1ccc2cc3c([nH]c4ccc(Br)cc43)oc-2c1O | n | x | n | 45 | n
Cc1nn(-c2ccccc2)c2sc(C(=O)N(CC(=O)NC(C)(C)C)Cc3ccco3)cc12 | n | 57 | n | n | n
COc1cc(OC)c(/C=C2\C(=O)Nc3ccccc32)c(OC)c1 | x | n | n | x | n
CCOC(=O)c1nnn(-c2nonc2N)c1CN1CCCCCC1 | n | 104.2 | n | n | n
CCCc1sc(N/N=C/c2ccccn2)nc1-c1ccc(F)cc1 | n | 69 | n | n | n
O=C(O)c1cc(O)c2c(c1)[C@H]([C@H]1c3cc(C(=O)O)cc(O)c3C(=O)c3c(O[C@@H]4O[C@H](CO)[C@@H](O)[C@H](O)[C@H]4O)cccc31)c1cccc(OC3O[C@H](CO)[C@@H](O)[C@H](O)[C@H]3O)c1C2=O (stereo partly drawn) | n | 88 | n | n | n
